The target of one data set is T1, Sulfotransferase 1E1 (Homo sapiens, UniProt P49888).
T1 sequence (P49888 whole entry): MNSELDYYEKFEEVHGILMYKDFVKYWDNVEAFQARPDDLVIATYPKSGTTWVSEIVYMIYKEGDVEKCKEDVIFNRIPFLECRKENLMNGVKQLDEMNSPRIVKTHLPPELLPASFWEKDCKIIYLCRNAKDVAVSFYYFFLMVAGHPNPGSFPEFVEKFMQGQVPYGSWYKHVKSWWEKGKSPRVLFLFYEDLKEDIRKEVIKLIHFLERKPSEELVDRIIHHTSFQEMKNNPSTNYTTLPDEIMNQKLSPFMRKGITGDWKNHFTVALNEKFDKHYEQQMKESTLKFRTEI
As to the kind of experiment: Inhibition of human estrogen sulfotransferase.

The target of data set [1] is T2, Thymidine kinase (Human alphaherpesvirus 1) (UniProt Q9QNF7).
T2 sequence (whole entry): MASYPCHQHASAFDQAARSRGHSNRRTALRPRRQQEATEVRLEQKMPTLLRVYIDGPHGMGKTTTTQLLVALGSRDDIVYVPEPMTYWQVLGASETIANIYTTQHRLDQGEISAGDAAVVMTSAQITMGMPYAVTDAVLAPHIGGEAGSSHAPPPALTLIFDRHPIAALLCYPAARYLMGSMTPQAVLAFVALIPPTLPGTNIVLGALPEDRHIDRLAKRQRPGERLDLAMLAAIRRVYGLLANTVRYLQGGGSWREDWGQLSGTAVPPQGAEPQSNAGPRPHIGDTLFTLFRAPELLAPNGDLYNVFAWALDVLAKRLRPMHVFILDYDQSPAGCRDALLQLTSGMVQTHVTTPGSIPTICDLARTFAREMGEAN
The data set can be described thus: Inhibition of Herpes simplex virus type 1 thymidine kinase.

For the next data set, the species on record is Homo sapiens. As to the kind of experiment: Inhibition of methionine aminopeptidase.
Data set [2] addresses T3, Purine nucleoside phosphorylase (Homo sapiens) (UniProt P00491).
T3 sequence (whole entry): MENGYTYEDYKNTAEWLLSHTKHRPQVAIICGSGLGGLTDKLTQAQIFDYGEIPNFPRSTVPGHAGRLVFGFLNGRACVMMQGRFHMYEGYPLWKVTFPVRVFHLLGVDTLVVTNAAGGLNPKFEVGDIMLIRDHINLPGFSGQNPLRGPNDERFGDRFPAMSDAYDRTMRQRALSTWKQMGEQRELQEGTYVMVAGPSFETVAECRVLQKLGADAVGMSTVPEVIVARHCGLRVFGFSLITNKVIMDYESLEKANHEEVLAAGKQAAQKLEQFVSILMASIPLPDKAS
As to the kind of experiment: Inhibition of human purine nucleoside phosphorylase.

In data set [3] the target is T4, Group 3 secretory phospholipase A2 (Homo sapiens) (UniProt Q9NZ20).
T4 sequence (whole entry): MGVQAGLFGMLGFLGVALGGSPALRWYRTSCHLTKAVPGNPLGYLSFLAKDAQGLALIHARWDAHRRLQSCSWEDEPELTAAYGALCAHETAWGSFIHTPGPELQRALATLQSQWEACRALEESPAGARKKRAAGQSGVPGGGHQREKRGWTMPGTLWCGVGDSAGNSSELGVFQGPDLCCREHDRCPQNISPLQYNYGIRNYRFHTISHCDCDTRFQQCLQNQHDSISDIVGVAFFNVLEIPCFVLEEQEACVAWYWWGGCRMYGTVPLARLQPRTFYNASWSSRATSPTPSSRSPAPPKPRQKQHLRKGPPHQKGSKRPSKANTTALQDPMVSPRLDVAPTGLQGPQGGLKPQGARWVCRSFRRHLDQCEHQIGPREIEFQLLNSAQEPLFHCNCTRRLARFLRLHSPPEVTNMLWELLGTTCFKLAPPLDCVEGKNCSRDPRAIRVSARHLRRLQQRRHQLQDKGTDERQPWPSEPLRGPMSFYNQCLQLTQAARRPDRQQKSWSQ
The data set can be described thus: Inhibition of human group 3 sPLA2 at 10 uM. In outline: (§1)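 Human group III sPLA2 catalytic domain made in Drosophila S2 cells. Inhibitor at 10 or 100 µM preincubated 10 min with enzyme in Tris pH 8.0 buffer with 10 mM CaCl2 and 0.1% BSA. Then 15 min room-temperature hydrolysis of 3H-oleate-labelled E. coli membranes. Stopped with EDTA and fatty-acid-free BSA; supernatant counts after centrifugation.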

In data set [4] the target is T4, Group 3 secretory phospholipase A2 (Homo sapiens). The data set can be described thus: Inhibition of human group 3 sPLA2 at 100 uM. A digest of the protocol:
as §1

The target in data set [5] is T5, Phospholipase A2 group V (Homo sapiens) (UniProt P39877).
T5 sequence (whole entry): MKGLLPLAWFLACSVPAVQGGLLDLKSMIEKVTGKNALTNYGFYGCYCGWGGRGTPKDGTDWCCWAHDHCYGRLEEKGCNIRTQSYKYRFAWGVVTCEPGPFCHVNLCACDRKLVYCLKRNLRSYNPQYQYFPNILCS
As to the kind of experiment: Inhibition of human group 5 sPLA2 at 30 uM. In outline: (§2)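 Recombinant human sPLA2 expressed in E. coli, at 40 pM for group V or 20 pM for group X, preincubated with inhibitor 10 min (15 min in legends). Buffer is 100 mM Tris pH 8.0, 10 mM CaCl2, 0.1% BSA. Substrate is E. coli membranes carrying 100,000 dpm 3H-oleate phospholipids, 15 min at room temperature. Reaction stopped with EDTA/fatty-acid-free BSA and centrifuged; supernatant radioactivity counted. Single 30 µM or concentration series for IC50; at least three experiments.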

For another data set, the target named is T6, Phospholipase A2 group V (Homo sapiens, UniProt P39877).
T6 sequence (P39877 whole entry): T5 sequence (whole entry)
As to the kind of experiment: Inhibition of human group 5 sPLA2. A digest of the protocol: as §2

The target of data set [6] is T7, Group 10 secretory phospholipase A2 (Homo sapiens, UniProt O15496).
T7 sequence (O15496 whole entry): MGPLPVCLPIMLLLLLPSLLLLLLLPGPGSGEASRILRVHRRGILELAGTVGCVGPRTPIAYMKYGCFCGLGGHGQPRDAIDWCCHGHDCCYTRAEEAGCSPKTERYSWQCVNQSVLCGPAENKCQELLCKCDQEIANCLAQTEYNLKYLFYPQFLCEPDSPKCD
The data set can be described thus: Inhibition of human group 10 sPLA2. In outline: as §2

For data set [7], the target named is T8, Group 10 secretory phospholipase A2 (Homo sapiens) (UniProt O15496).
T8 sequence (whole entry): T7 sequence (O15496 whole entry)
As to the kind of experiment: Inhibition of human group 10 sPLA2 at 30 uM. In outline: as §2

Data set [8] has as its target Phospholipase A2 (Homo sapiens) (UniProt P04054). The data set can be described thus: Inhibition of human group 1B sPLA2 at 30 uM. In outline: (§3)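 Recombinant human group IB or IIA sPLA2 from E. coli, enzyme level set for linear hydrolysis. Preincubated 10 min with inhibitor at 30 µM in 100 mM Tris pH 8.0, 10 mM CaCl2, 0.1% BSA. 3H-oleate-labelled E. coli membrane substrate added for 15 min at room temperature. Stopped with EDTA/BSA, centrifuged at 14000g, released radioactivity counted; expressed as percent inhibition.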

Data set [9] deals with T9, Phospholipase A2, membrane associated (Homo sapiens) (UniProt P14555).
T9 sequence (whole entry): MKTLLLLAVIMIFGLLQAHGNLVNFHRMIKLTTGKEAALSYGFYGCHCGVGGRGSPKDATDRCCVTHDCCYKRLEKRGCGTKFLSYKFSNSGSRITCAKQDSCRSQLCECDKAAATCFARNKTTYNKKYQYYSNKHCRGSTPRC
As to the kind of experiment: Inhibition of human group 2A sPLA2 at 30 uM. A digest of the protocol: as §3

For data set [10], the target named is T10, Purine nucleoside phosphorylase (Toxoplasma gondii, UniProt Q2HXR2).
T10 sequence (Q2HXR2 whole entry): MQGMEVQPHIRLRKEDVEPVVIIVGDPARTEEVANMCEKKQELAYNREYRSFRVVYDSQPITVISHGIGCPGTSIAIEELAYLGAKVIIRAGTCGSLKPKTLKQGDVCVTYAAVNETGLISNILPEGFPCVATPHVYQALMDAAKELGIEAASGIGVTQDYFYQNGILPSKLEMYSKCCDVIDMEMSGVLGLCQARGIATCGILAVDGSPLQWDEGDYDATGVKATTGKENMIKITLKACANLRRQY
The data set can be described thus: Inhibition of Toxoplasma gondii purine nucleoside phosphorylase.

Active and inactive are the calls of the source. The rule behind the calls is not given here. Where only a bound is given, the exact number is not on record here.

Sequence of Phospholipase A2 (Homo sapiens) (P04054 23-148 limits assumed): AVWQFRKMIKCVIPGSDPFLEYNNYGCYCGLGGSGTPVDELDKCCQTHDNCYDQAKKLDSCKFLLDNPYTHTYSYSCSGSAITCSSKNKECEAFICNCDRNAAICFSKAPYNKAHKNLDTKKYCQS

For `C[C@@H]1NC(=O)NC2Cc3ccccc3CN2C1=O` (stereo partly drawn), the Activity result on Sulfotransferase 1E1 is “Not Active”. Also, the result (in data set [1]; in the data set listed under Homo sapiens; in [2]; in [3]; in [4]) was inactive.
With `O=C1N[C@@H](Cc2ccccc2)C(=O)N2C[C@H](O)C[C@H]2N1`, the Activity result on Sulfotransferase 1E1 is “Not Active”. Moreover, the outcome (in data set [1]; in the data set listed under Homo sapiens; in data set [2]; in data set [3]; in data set [4]) was inactive.
For the compound `CN1CN(CC(=O)OC(C)(C)C)C(=O)N[C@@H](Cc2ccc3ccccc3c2)C1=O`, the inhibition in data set [5] was over 70%.
`CN1C(=O)[C@H](Cc2ccccc2)NC(=O)N[C@@H]1Cc1ccccc1` showed an inhibition in [5] of over 70%. The 50% inhibitory concentration (IC50) on Phospholipase A2 group V turned out to be 11 µM; in data set [6], 13 µM.
As to `CN1CN(C/C=C/C(=O)O)C(=O)N[C@@H](Cc2ccccc2)C1=O`, the inhibition in data set [5] and in [7] was over 70% each time. Also, the IC50 against Phospholipase A2 group V was found to be 12 µM; in [6] it was 10 µM.
Regarding `CN1CN(CC(=O)OC(C)(C)C)C(=O)N[C@@H](Cc2ccccc2)C1=O`, the inhibition in data set [5] was over 70%.
The same measure, in the same setting: the result for `CC(C)(C)OC(=O)CN1C(=O)N[C@@H](Cc2ccccc2)C(=O)N2CCC[C@@H]12` reads over 70%.
Take `CN1CN(CC(=O)O)C(=O)N[C@@H](Cc2ccccc2)C1=O`: on Sulfotransferase 1E1, the Activity result is listed as “Not Active”. The outcome (in data set [1]; in the data set filed under Homo sapiens; in data set [2]; in data set [3]; in data set [4]; in [8]) was inactive. In data set [9], this compound yielded an inhibition of 25%.
Take `CN1CN(CC(=O)O)C(=O)N(CC(=O)O)[C@@H](Cc2ccccc2)C1=O`: the inhibition in [5] was over 70%.
As to `CN1CN(CCCC(=O)O)C(=O)N[C@@H](Cc2ccccc2)C1=O`, the inhibition in data set [5] and in data set [7] was over 70% each time.
In data set [5], `CN1CN(CCCC(N)=O)C(=O)N[C@@H](Cc2ccccc2)C1=O` gave an inhibition of over 70%.
Still for that read-out and setting: the result for `COC(=O)CN1CN(C)C(=O)[C@H](Cc2ccccc2)NC1=O` reads over 70%.
`CN1CN(CC(=O)OC(C)(C)C)C(=O)N(CC(=O)OC(C)(C)C)[C@@H](Cc2ccccc2)C1=O` returned an inhibition in data set [5] of over 70%. Also, the IC50 (against Phospholipase A2 group V; in [6]) was 11 µM in each case.
With `CC(C)[C@@H]1NC(=O)N(CC(=O)OC(C)(C)C)CN(C)C1=O`, the inhibition in [5] and in data set [7] was over 70% each time. Also, the concentration for half-maximal inhibition (IC50) against Phospholipase A2 group V was determined as 12 µM; in [6], 11 µM.
In the case of `CN1CNC(=O)N[C@@H](CN)C1=O`, at Sulfotransferase 1E1, the Activity entry is on record as “Not Active”. In addition, the result (in data set [1]; in the data set listed under Homo sapiens; in [2]; in [3]; in data set [4]) was inactive.
Turning to `CC(C)[C@@H]1NC(=O)N(Cc2ccccc2)CN(C)C1=O`, the inhibition in [5] and in [7] was over 70% each time.
Turning to `O=C1[C@@H]2Cc3ccccc3CN2C(=O)N[C@@H]2CCCN12`, the Activity result at Sulfotransferase 1E1 is “Not Active”. For the same compound, the outcome (in data set [1]; in the data set listed under Homo sapiens; in data set [2]; in data set [3]; in [4]) was inactive.
As for `CN1CN(C/C=C/C(=O)OC(C)(C)C)C(=O)N[C@@H](Cc2ccccc2)C1=O`, the inhibition in data set [7] is over 70%.
As for `CC(C)(C)OC(=O)CN1C(=O)N(CC(=O)OC(C)(C)C)[C@@H](Cc2ccccc2)C(=O)N2CCC[C@H]21`, the inhibition in data set [7] is over 70%.
In the case of `O=C1N[C@@H](Cc2ccccc2)C(=O)N2C[C@H](OCc3ccccc3)C[C@H]2N1`, the Activity entry on Sulfotransferase 1E1 is on record as “Not Active”. Further, the result (in data set [1]; in the data set listed under Homo sapiens; in data set [2]; in data set [3]; in [4]) was inactive. Besides, the Ki in data set [10] is 8 µM.
`CC(C)(C)OC(=O)CN1C(=O)N[C@@H](Cc2ccc3ccccc3c2)C(=O)N2CCC[C@@H]12`: the inhibition in [5] is over 70%.
In the case of `CN1CNC(=O)N[C@@H](Cc2ccccc2)C1=O`, the Activity result on Sulfotransferase 1E1 was “Not Active”. In addition, the outcome (in data set [1]; in the data set filed under Homo sapiens; in data set [2]; in data set [3]; in data set [4]) was inactive.
For `CC(C)C[C@@H]1NC(=O)NCN(C)C1=O`, on Sulfotransferase 1E1, the Activity entry was “Not Active”. In addition, the outcome (in [1]; in the data set listed under Homo sapiens; in data set [2]; in data set [3]; in data set [4]) was inactive.

By inhibition is commonly meant the percentage by which the read-out fell short of the control. One may read the IC50 as the concentration that gives 50% inhibition. As usually defined, the Ki is the dissociation constant of the complex between target and ligand, obtained from inhibition or displacement. Higher therefore signals weaker binding.

The values are drawn from ChEMBL document CHEMBL1137329, “In silico-guided target identification of a scaffold-focused library: 1,3,5-triazepan-2,6-diones as novel phospholipase A2 inhibitors” (J Med Chem, 2006).
